pIC50: −log10 of the molar value.
Tests used:
Aurora kinase B [1] = target: T1, Aurora kinase B (Homo sapiens, UniProt Q96GD4); assay: Inhibition of Aurora B
MCF7 = assay: Antiproliferative activity against human MCF7 cells; format: functional, cell-based
Procedure, shortened: (§1)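 HCT116, HT29 or MCF7 cells were seeded on day 0 in 1:1 Ham's F12/DMEM-high glucose with 10% FBS and 2 mM L-glutamine, then kept overnight at 37 °C in 5% CO2. On day 1, inhibitor in DMSO, diluted 20-fold in serum- and glutamine-free medium, was added. Viability was read on day 4 as total ATP by CellTiter-Glo luminescence.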

Aurora kinase A [2] = target: T2, Aurora kinase A (Homo sapiens, UniProt O14965); assay: Inhibition of Aurora A
T2 sequence (O14965 whole entry): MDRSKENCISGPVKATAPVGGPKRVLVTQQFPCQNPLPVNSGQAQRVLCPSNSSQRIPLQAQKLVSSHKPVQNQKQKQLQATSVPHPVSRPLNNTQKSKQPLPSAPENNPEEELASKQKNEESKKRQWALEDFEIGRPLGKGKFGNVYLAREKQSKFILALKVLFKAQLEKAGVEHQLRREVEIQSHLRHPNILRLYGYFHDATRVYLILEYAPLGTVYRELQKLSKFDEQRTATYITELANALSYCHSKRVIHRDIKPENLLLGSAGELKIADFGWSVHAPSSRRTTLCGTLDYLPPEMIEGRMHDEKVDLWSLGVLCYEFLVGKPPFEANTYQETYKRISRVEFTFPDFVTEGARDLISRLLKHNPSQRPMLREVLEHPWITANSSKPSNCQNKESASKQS

HT-29 = assay: Antiproliferative activity against human HT29 cells; format: functional, cell-based; procedure, shortened: as §1
[3] = AUClast in CD1 mouse at 30 mg/kg, po; format: ADME, organism-based; parameters: time 0 - last, dose 30 mg/kg, route oral; conditions: plasma
[4] = Cmax in CD1 mouse at 30 mg/kg, po; format: ADME, organism-based; parameters: dose 30 mg/kg, route oral; conditions: in vivo
[5] = Clearance in Beagle dog 1 mg/kg, iv; format: ADME, organism-based, Canis lupus familiaris; parameters: dose 1 mg/kg, route intravenous; conditions: in vivo
Procedure, shortened: (§2)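 A single 1 mg/kg iv dose was given. Vehicles: CD-1 mice (female, 3 per time point), 5% DMSO/5% Cremophor; SD rats (male, 3 per route), 80% PEG; beagles (male, 3 per route), 60% PEG. PK parameters were calculated from averaged serum levels (N = 3).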

[6] = Oral bioavailability in Sprague-Dawley rat 5 mg/kg; format: ADME, organism-based; conditions: in vivo
Procedure, shortened: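 Male Sprague-Dawley rats, three per route. Oral dose 5 mg/kg as a solution in 80% PEG; iv dose 1 mg/kg, also as an 80% PEG solution. PK parameters calculated from averaged serum levels (N = 3).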

[7] = target: Receptor-type tyrosine-protein kinase FLT3 (Homo sapiens, UniProt P36888); assay: Inhibition of Flt3
Receptor-type tyrosine-protein kinase FLT3, sequence (P36888 whole entry): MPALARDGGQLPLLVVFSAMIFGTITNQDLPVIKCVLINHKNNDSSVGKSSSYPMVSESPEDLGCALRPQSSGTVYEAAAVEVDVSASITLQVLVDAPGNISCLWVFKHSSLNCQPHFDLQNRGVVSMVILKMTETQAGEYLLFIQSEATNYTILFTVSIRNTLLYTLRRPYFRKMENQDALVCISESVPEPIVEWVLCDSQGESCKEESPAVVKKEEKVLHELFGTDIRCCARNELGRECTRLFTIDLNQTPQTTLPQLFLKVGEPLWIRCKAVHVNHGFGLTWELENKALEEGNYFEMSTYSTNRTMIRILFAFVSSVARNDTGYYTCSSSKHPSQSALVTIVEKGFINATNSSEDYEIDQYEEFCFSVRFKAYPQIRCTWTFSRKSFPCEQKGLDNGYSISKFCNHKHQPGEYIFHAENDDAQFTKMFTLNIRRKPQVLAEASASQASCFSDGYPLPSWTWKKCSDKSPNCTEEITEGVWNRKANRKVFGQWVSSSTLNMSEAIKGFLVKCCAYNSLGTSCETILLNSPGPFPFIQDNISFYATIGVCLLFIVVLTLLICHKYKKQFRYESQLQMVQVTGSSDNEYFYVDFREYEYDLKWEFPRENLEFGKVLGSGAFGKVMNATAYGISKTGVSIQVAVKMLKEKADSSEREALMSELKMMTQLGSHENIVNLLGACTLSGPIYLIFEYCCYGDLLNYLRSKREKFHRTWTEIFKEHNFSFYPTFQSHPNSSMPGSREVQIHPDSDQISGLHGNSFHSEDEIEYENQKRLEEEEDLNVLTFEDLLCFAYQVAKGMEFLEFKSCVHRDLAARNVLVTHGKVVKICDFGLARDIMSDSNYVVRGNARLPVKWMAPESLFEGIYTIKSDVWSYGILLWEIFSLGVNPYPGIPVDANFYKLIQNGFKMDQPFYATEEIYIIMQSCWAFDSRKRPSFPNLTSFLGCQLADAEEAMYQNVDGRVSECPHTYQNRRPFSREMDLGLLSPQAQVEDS

[8] = target: Vascular endothelial growth factor receptor 2 (Homo sapiens, UniProt P35968); assay: Inhibition of KDR
Vascular endothelial growth factor receptor 2, sequence (P35968 whole entry): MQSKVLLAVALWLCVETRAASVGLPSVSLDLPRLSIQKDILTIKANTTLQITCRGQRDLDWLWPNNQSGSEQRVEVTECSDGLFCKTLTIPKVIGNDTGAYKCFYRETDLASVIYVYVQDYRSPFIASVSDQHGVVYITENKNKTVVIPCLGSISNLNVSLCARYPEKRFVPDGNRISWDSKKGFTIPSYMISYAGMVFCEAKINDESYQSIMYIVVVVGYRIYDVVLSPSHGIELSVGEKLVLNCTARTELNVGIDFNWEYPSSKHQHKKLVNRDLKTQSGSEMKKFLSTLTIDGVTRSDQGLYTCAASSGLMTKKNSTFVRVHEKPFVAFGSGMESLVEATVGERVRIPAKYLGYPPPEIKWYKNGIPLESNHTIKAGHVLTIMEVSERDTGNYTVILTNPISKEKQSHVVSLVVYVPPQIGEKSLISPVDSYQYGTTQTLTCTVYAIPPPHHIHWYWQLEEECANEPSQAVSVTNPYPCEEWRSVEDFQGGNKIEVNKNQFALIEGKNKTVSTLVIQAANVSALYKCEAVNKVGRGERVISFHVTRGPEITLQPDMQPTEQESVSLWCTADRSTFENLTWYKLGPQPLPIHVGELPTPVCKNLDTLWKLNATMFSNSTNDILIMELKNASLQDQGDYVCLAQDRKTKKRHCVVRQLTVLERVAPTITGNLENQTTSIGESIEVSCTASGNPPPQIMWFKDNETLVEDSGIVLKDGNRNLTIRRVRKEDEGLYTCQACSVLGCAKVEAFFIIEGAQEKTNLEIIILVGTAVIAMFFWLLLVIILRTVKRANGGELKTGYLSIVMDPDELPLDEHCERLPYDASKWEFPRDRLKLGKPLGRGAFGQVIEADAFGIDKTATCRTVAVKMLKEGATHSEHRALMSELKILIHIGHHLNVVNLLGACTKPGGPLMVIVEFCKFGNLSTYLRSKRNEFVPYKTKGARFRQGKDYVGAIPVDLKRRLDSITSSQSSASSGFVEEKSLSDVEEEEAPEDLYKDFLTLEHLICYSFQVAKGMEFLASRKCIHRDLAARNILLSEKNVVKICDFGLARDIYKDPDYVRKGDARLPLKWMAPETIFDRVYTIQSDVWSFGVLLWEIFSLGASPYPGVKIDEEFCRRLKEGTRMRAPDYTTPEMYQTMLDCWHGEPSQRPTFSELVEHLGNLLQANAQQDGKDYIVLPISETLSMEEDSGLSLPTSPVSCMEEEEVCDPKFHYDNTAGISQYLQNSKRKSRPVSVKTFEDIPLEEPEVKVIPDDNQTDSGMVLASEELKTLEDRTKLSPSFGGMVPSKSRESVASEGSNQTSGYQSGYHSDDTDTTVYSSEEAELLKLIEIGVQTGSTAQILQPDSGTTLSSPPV

[9] = Oral bioavailability in Beagle dog 5 mg/kg; format: ADME, organism-based, Canis lupus familiaris; conditions: in vivo
Procedure, shortened: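 Three male beagles per route. Oral dose 5 mg/kg given as a solution in 80% PEG; iv comparator 1 mg/kg delivered in 60% PEG. Mean serum concentrations (N = 3) used to derive PK parameters.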

Aurora kinase A [10] = target: T2, Aurora kinase A; assay: Inhibition of Aurora A in human HCT cells assessed as loss of autophosphorylation of Aurora A; format: cell-based
[11] = target: Cyclin-dependent kinase 2 (Homo sapiens, UniProt P24941); assay: Inhibition of CDK2/CyclinA
[12] = target: Serine/threonine-protein kinase Chk1 (Homo sapiens, UniProt O14757); assay: Inhibition of Chk1
Serine/threonine-protein kinase Chk1, sequence (O14757 whole entry): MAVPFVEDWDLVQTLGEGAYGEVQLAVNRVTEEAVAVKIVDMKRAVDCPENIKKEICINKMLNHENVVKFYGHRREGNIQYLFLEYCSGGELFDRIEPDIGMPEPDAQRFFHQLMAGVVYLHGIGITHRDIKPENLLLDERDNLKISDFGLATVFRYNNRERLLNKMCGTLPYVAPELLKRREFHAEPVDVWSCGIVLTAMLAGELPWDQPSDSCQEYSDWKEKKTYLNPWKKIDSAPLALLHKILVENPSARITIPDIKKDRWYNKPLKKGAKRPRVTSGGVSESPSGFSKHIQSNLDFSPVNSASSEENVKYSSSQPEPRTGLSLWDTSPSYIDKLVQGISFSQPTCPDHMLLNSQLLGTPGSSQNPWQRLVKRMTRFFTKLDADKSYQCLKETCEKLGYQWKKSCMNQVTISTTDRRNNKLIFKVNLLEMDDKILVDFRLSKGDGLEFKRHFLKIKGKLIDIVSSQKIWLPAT

Mus musculus [13] = assay: Toxicity in athymic mouse xenografted with human HCT116 cells assessed as loss of body weight at 10 mg/kg, po qd; format: organism-based, HCT-116; parameters: dose 10 mg/kg, route oral; conditions: in vivo
Procedure, shortened: (§3)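 Female athymic nude mice, 5 × 10^6 HCT-116 cells injected subcutaneously in the right flank. At a mean tumor volume of ~150 mm3, mice were randomized to groups (N = 10). Oral QD dosing at 0, 1, 2.5, 5 or 10 mg/kg as a suspension in 20% HP-β-cyclodextrin (100 µL). Three mice per group were taken for PD after 2 days; the rest were dosed for 21 days. Body weight was followed, with euthanasia at 20% weight loss.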

Aurora kinase B [14] = target: T1, Aurora kinase B; assay: Inhibition of Aurora B assessed as loss of phospho histone H3 in human […] cells; format: cell-based
Mus musculus [15] = assay: Toxicity in athymic mouse xenografted with human HCT116 cells assessed as gastrointestinal hypocellularity at 10 mg/kg, po qd; conditions: in vivo
[16] = target: Proto-oncogene tyrosine-protein kinase Src (Homo sapiens, UniProt P12931); assay: Inhibition of Src
Proto-oncogene tyrosine-protein kinase Src, sequence (P12931 2-536 limits assumed): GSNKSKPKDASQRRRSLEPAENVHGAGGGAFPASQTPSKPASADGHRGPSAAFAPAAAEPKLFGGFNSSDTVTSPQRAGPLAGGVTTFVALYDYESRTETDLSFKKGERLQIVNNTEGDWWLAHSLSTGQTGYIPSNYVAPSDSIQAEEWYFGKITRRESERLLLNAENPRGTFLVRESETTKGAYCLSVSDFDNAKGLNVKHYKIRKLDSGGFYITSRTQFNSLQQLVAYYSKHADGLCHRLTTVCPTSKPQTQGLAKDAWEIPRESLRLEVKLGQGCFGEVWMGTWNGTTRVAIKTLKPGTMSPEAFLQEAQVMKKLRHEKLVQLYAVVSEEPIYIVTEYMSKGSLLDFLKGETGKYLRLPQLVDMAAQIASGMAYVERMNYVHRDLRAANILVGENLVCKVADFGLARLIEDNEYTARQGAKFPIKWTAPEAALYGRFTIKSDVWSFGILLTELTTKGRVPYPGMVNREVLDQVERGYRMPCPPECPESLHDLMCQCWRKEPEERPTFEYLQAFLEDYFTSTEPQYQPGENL

Mus musculus [17] = assay: Toxicity in athymic mouse xenografted with human HCT116 cells assessed as bone marrow depletion at 10 mg/kg, po qd; format: organism-based, HCT-116; parameters: dose 10 mg/kg, route oral; conditions: in vivo; procedure, shortened: as §3
[18] = Clearance in CD1 mouse 1 mg/kg, iv; format: ADME, organism-based; parameters: dose 1 mg/kg, route intravenous; conditions: in vivo; procedure, shortened: as §2
Mus musculus [19] = assay: Oral bioavailability in CD1 mouse 5 mg/kg; format: ADME, organism-based; conditions: in vivo
Procedure, shortened: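 Female CD-1 mice, three per time point. Oral dose 5 mg/kg as a solution in 80% polyethylene glycol; iv reference dose 1 mg/kg as a solution in 5% DMSO, 5% Cremophor. PK parameters calculated from mean serum levels (N = 3).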

Aurora kinase B [20] = target: T1, Aurora kinase B; assay: Inhibition of Aurora B assessed as loss of phospho histone H3 in human HCT cells; format: cell-based
[21] = target: Glycogen synthase kinase-3 beta (Homo sapiens, UniProt P49841); assay: Inhibition of GSK3-beta
Glycogen synthase kinase-3 beta, sequence (P49841 whole entry): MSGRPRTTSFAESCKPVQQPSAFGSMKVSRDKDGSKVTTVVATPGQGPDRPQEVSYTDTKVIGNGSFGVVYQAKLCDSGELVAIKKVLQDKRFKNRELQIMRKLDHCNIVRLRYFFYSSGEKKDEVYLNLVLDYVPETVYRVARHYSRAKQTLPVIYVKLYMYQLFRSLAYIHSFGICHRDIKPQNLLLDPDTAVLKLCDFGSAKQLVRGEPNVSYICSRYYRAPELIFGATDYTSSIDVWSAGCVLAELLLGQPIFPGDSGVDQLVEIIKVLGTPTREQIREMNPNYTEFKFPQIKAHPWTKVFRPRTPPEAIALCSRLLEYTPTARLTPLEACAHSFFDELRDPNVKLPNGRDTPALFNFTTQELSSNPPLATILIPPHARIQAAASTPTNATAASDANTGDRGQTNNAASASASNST

[22] = Clearance in Sprague-Dawley rat 1 mg/kg, iv; format: ADME, organism-based; parameters: dose 1 mg/kg, route intravenous; conditions: in vivo; procedure, shortened: as §2
HCT-116 = assay: Antiproliferative activity against human HCT116 cells

T1 sequence (Q96GD4 whole entry): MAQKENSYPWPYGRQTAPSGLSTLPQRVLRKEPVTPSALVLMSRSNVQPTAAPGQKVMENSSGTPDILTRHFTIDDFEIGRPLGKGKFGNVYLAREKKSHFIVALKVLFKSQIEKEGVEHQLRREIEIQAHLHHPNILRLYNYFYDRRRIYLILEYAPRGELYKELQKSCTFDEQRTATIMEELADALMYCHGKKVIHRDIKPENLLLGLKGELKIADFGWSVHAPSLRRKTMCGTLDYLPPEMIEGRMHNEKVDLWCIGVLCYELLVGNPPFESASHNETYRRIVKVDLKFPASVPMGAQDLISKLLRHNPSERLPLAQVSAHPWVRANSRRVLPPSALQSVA

| pIC50 (Aurora kinase B [1]) | pIC50 (MCF7) | pIC50 (Aurora kinase A [2]) | pIC50 (HT-29) | SMILES | other results |
| --- | --- | --- | --- | --- | --- |
| 6.06 | < 4.70 | 6.06 | < 4.70 | Cc1[nH]nc2c1Cc1c-2[nH]c2ccccc12 |  |
|  |  | 6.47 |  | OCc1[nH]nc2c1CCc1c-2[nH]c2ccccc12 |  |
| 6.89 |  | 7.16 |  | CCN1C(=O)C(C)(C)c2cc3nc(-c4cc(C)[nH]n4)[nH]c3cc21 | AUC(0-t) [3]: 180 µM·h; Cmax [4]: 51 µM |
| 6.29 |  | 5.96 |  | Cc1cc(-c2cc3ccccc3[nH]2)n[nH]1 |  |
|  |  | 6.96 |  | c1ccc2c3c([nH]c2c1)-c1n[nH]c(C2CC2)c1CC3 |  |
| 8.30 |  |  |  | CCN1C(=O)C(C)(C)c2cc3[nH]c4c(c3cc21)CCCc1c-4n[nH]c1C | clearance [5]: 34 mL/min/kg; bioavailability [6]: 97%; pIC50 [7]: 8.70; pIC50 [8]: 7.92; bioavailability [9]: 56%; pIC50 (Aurora kinase A [10]): 6.80; pIC50 [11]: 4.82; pIC50 [12]: 7.07; Activity (Mus musculus [13]): Toxic; pIC50 (Aurora kinase B [14]): 7.00; Activity (Mus musculus [15]): Toxic; pIC50 [16]: 6.60; Activity (Mus musculus [17]): Toxic; clearance [18]: 25 mL/min/kg; F (Mus musculus [19]): 178%; pIC50 (Aurora kinase B [20]): 6.51; pIC50 [21]: 5.11; clearance [22]: 22 mL/min/kg |
|  |  | 6.52 |  | c1ccc2c3c([nH]c2c1)-c1n[nH]cc1CC3 |  |
| 6.66 | 5.35 | 7.29 | < 4.70 | Cc1[nH]nc2c1CCc1c-2[nH]c2ccccc12 |  |
|  |  | 5.24 |  | CCOC(=O)c1[nH]nc2c1CCc1c-2[nH]c2ccccc12 |  |
|  | 7.32 |  | 6.82 | Cc1cc(Nc2cc(N3CCN(C)CC3)nc(Sc3ccc(NC(=O)C4CC4)cc3)n2)n[nH]1 [TOZASERTIB] | pIC50 (HCT-116): 7.28 |
| 7.66 | 6.17 | 7.38 | 5.59 | Cc1[nH]nc2c1CCCC1c3ccccc3NC21 (stereo not given) |  |
|  | 7.00 | 8.70 | 7.52 | Cc1[nH]nc2c1CCCc1c-2[nH]c2cc3c(cc12)NC(=O)C3(C)C |  |
| 6.82 |  | 6.74 |  | Cc1cc(-c2nc3cc4c(cc3[nH]2)NC(=O)C4(C)C)n[nH]1 | AUC(0-t) [3]: 1.5 µM·h; Cmax [4]: 0.88 µM |
| 7.07 | 5.82 | 7.14 | 5.59 | Cc1[nH]nc2c1CCCc1c-2[nH]c2cc3c(cc12)C(C)(C)C(=O)N3 |  |

Reference: ChEMBL document CHEMBL1155876 (J Med Chem, 2008)
